# Measurements reported in ChEMBL document CHEMBL5236662, “Synthesis and biological evaluation of tert-butyl ester and ethyl ester prodrugs of L-γ-methyleneglutamic acid amides for cancer” (Bioorg Med Chem, 2023).
# How the values were obtained:
# MCF7 [1] = test: Antiproliferative activity against human MCF7 cells assessed as inhibition of cell growth incubated for 72 hrs by Hoechst 33342/propidium iodide staining based fluorescence analysis; format: functional; settings: MCF7, 72 h
# [2] = (§1) Cytotoxicity against human MCF-10A cells assessed as inhibition of cell growth incubated for 72 hrs by Hoechst 33342/propidium iodide staining based fluorescence analysis; format: toxicity; settings: human, MCF-10A cells
# MDA-MB-231 = test: Antiproliferative activity against human MDA-MB-231 cells assessed as inhibition of cell growth incubated for 72 hrs by Hoechst 33342/propidium iodide staining based fluorescence analysis; format: functional; settings: MDA-MB-231, 72 h
# SK-BR-3 = test: Antiproliferative activity against human SK-BR-3 cells assessed as inhibition of cell growth incubated for 72 hrs by Hoechst 33342/propidium iodide staining based fluorescence analysis; format: functional; settings: SK-BR-3, 72 h
# [3] = Antiproliferative activity against human BNC6 cells assessed as inhibition of cell growth incubated for 72 hrs by CCK-8 assay; format: functional, cell-based; settings: BNC6, 72 h
# Summary of the method: (§2)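 Primary patient-derived glioblastoma lines were grown in RPMI 1640 with 10% FBS. Cells were seeded at 3,000 per well and dosed 24 h later at 10, 50, 100, 200 and 300 μM for 24 or 72 h, with BiCNU as control. CCK-8 was added and OD450 read after 2 h at 37 °C. Data are % cell survival, from 3 independent replicates.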
# BNC6 = test: Antiproliferative activity against human BNC6 cells assessed as suppression of cell growth incubated for 24 to 72 hrs by CCK-8 assay; format: functional, cell-based; settings: dose 10-300 µM, time 24-72 hrs; summary of the method: as §2
# [4] = Antiproliferative activity against human BNC3 cells assessed as inhibition of cell growth incubated for 72 hrs by CCK-8 assay; format: functional, cell-based; settings: BNC3, 72 h; summary of the method: as §2
# WSU-HN31 = test: Antiproliferative activity against human WSU-HN31 cells assessed as suppression of cell growth incubated for 24 to 72 hrs by CCK-8 assay; format: functional, cell-based; settings: dose 10-300 µM, time 24-72 hrs
# Summary of the method: (§3)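 Radiotherapy-resistant HNSCC lines were used: HN30 from pharynx SCC and HN31 from a lymph-node metastasis of the same patient. Cells in RPMI 1640 with 10% FBS were seeded at 3,000 per well and treated 24 h later with 10–300 μM (5 levels) for 24 or 72 h, with cisplatin as control. CCK-8 was read at OD450 after 2 h. Data are % survival, n = 3 independent experiments.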
# [5] = Antiproliferative activity against human WSU-HN30 cells assessed as inhibition of cell growth incubated for 72 hrs by CCK-8 assay; format: functional, cell-based; settings: WSU-HN30, 72 h; summary of the method: as §3
# MCF7 [6] = test: Antiproliferative activity against human MCF7 cells assessed as inhibition of cell growth incubated for 24 hrs by Hoechst 33342/propidium iodide staining based fluorescence analysis; format: functional; settings: MCF7, 24 h
# WSU-HN30 = test: Antiproliferative activity against human WSU-HN30 cells assessed as suppression of cell growth incubated for 24 to 72 hrs by CCK-8 assay; format: functional, cell-based; settings: dose 10-300 µM, time 24-72 hrs; summary of the method: as §3
# BNC3 = test: Antiproliferative activity against human BNC3 cells assessed as suppression of cell growth incubated for 24 to 72 hrs by CCK-8 assay; format: functional, cell-based; settings: dose 10-300 µM, time 24-72 hrs; summary of the method: as §2
# [7] = (§4) Cytotoxicity against human MCF-10A cells assessed as inhibition of cell growth incubated for 24 hrs by Hoechst 33342/propidium iodide staining based fluorescence analysis; format: toxicity; settings: human, MCF-10A cells
# [8] = Antiproliferative activity against human WSU-HN31 cells assessed as inhibition of cell growth incubated for 72 hrs by CCK-8 assay; format: functional, cell-based; settings: WSU-HN31, 72 h; summary of the method: as §3
# MCF-10A [9] = test: as §4; format: toxicity; settings: mcf-10a
# MCF-10A [10] = test: as §1; format: toxicity; settings: mcf-10a
IC50 (MCF7 [1]) [µM],IC50 (MDA-MB-231) [µM],IC50 (SK-BR-3) [µM],Structure (SMILES),IC50 at 72 h [2] [µM],further results
> 1000,< 1000,< 1000,C=C(C[C@H](NC(=O)OC(C)(C)C)C(=O)OC(C)(C)C)C(=O)Nc1ccccc1,> 1000,
,,,C=C(C[C@H](N)C(=O)O)C(=O)NCc1ccccc1,> 1000,IC50 [3]: 188 µM; Activity (BNC6): Dose-Dependent Effect; IC50 [4]: 171 µM; Activity (WSU-HN31): Dose-Dependent Effect; IC50 [5]: 119 µM; IC50 (MCF7 [6]): > 1000 µM; Activity (WSU-HN30): Dose-Dependent Effect; Activity (BNC3): Dose-Dependent Effect; IC50 at 24 h [7]: > 1000 µM; IC50 [8]: 199 µM
< 1000,< 1000,< 1000,O=C(c1cc(Cc2n[nH]c(=O)c3ccccc23)ccc1F)N1CCN(C(=O)C2CC2)CC1 [OLAPARIB],> 1000,IC50 (MCF7 [6]): > 1000 µM; IC50 (MCF-10A [9]): > 1000 µM
> 1000,> 1000,> 1000,C=C1C[C@@H](C(=O)OCC)N(C(=O)OC(C)(C)C)C1=O,> 1000,
> 1000,> 1000,> 1000,C=C(C[C@H](NC(=O)OC(C)(C)C)C(=O)OCC)C(=O)Nc1ccccc1,> 1000,
< 1000,< 1000,< 1000,C=C(C[C@H](NC(=O)OC(C)(C)C)C(=O)OC(C)(C)C)C(=O)NC1CC1,> 1000,
< 1000,< 1000,< 1000,C=C(C[C@H](NC(=O)OC(C)(C)C)C(=O)OC(C)(C)C)C(=O)N1CCCCC1,> 1000,
< 1000,< 1000,< 1000,CC/C(=C(\c1ccccc1)c1ccc(OCCN(C)C)cc1)c1ccccc1 [TAMOXIFEN],,IC50 (MCF-10A [10]): > 1000 µM; IC50 (MCF-10A [9]): > 1000 µM
,,,C=C(C[C@H](N)C(=O)O)C(=O)NCc1ccc([N+](=O)[O-])cc1,> 1000,IC50 [3]: 180 µM; Activity (BNC6): Dose-Dependent Effect; IC50 [4]: 156 µM; Activity (WSU-HN31): Dose-Dependent Effect; IC50 [5]: 91.8 µM; Activity (WSU-HN30): Dose-Dependent Effect; Activity (BNC3): Dose-Dependent Effect; IC50 at 24 h [7]: > 1000 µM; IC50 [8]: 194 µM
> 1000,< 1000,< 1000,C=C(C[C@H](NC(=O)OC(C)(C)C)C(=O)OCC)C(N)=O,> 1000,
> 1000,> 1000,< 1000,C=C(C[C@H](NC(=O)OC(C)(C)C)C(=O)OCC)C(=O)Nc1ccc(F)cc1,> 1000,
> 1000,> 1000,< 1000,C=C(C[C@H](NC(=O)OC(C)(C)C)C(=O)OCC)C(=O)NCc1ccccc1,> 1000,
,,,C=C(C[C@H](N)C(=O)O)C(=O)Nc1ccc(Cl)cc1,> 1000,IC50 at 24 h [7]: > 1000 µM
> 1000,< 1000,> 1000,C=C1C[C@@H](C(=O)OC(C)(C)C)N(C(=O)OC(C)(C)C)C1=O,> 1000,
> 1000,> 1000,> 1000,C=C1C[C@@H](C(=O)O)NC1=O,> 1000,
> 1000,< 1000,< 1000,C=C(C[C@H](NC(=O)OC(C)(C)C)C(=O)OC(C)(C)C)C(=O)Nc1ccc(F)cc1,,IC50 (MCF-10A [10]): < 1000 µM
> 1000,> 1000,< 1000,C=C(C[C@H](NC(=O)OC(C)(C)C)C(=O)OCC)C(=O)NCc1ccc([N+](=O)[O-])cc1,> 1000,

IC50 (MCF7 [1]) [µM],IC50 (MDA-MB-231) [µM],IC50 (SK-BR-3) [µM],Structure (SMILES),IC50 at 72 h [2] [µM],further results
,,,C=C(C[C@H](N)C(=O)O)C(N)=O,> 1000,IC50 at 24 h [7]: > 1000 µM
> 1000,> 1000,< 1000,C=C(C[C@H](NC(=O)OC(C)(C)C)C(=O)OCC)C(=O)Nc1ccc(Cl)cc1,> 1000,
> 1000,> 1000,> 1000,C=C(C[C@H](NC(=O)OC(C)(C)C)C(=O)OCC)C(=O)N1CCCCC1,> 1000,
> 1000,< 1000,> 1000,C=C1C[C@@H](C(=O)OC(C)(C)C)NC1=O,> 1000,
,,,C=C(C[C@H](N)C(=O)O)C(=O)Nc1ccc(F)cc1,> 1000,IC50 [3]: 194 µM; Activity (BNC6): Dose-Dependent Effect; IC50 [4]: 182 µM; Activity (WSU-HN31): Dose-Dependent Effect; IC50 [5]: 220 µM; Activity (WSU-HN30): Dose-Dependent Effect; Activity (BNC3): Dose-Dependent Effect; IC50 at 24 h [7]: > 1000 µM; IC50 [8]: 202 µM
> 1000,> 1000,> 1000,C=C1C[C@@H](C(=O)OCC)NC1=O,> 1000,
< 1000,> 1000,< 1000,C=C(C[C@H](NC(=O)OC(C)(C)C)C(=O)OC(C)(C)C)C(N)=O,> 1000,
> 1000,< 1000,< 1000,C=C(C[C@H](NC(=O)OC(C)(C)C)C(=O)OC(C)(C)C)C(=O)NCc1ccc([N+](=O)[O-])cc1,> 1000,
> 1000,> 1000,> 1000,C=C(C[C@H](NC(=O)OC(C)(C)C)C(=O)OC(C)(C)C)C(=O)Nc1ccc(Cl)cc1,> 1000,
> 1000,< 1000,< 1000,C=C(C[C@H](NC(=O)OC(C)(C)C)C(=O)OC(C)(C)C)C(=O)NCc1ccccc1,> 1000,
,,,C=C(C[C@H](N)C(=O)O)C(=O)Nc1ccccc1,> 1000,IC50 [3]: 210 µM; Activity (BNC6): Dose-Dependent Effect; IC50 [4]: 218 µM; Activity (WSU-HN31): Dose-Dependent Effect; IC50 [5]: 92.9 µM; IC50 (MCF7 [6]): > 1000 µM; Activity (WSU-HN30): Dose-Dependent Effect; Activity (BNC3): Dose-Dependent Effect; IC50 at 24 h [7]: > 1000 µM; IC50 [8]: 199 µM
> 1000,< 1000,< 1000,C=C(C[C@H](NC(=O)OC(C)(C)C)C(=O)OC(C)(C)C)C(=O)NCc1ccc(F)cc1,> 1000,
> 1000,> 1000,> 1000,C=C(C[C@H](NC(=O)OC(C)(C)C)C(=O)OCC)C(=O)NC1CC1,> 1000,
,,,C=C(C[C@H](N)C(=O)O)C(=O)N1CCCCC1,> 1000,IC50 [3]: 199 µM; Activity (BNC6): Dose-Dependent Effect; IC50 [4]: 158 µM; Activity (WSU-HN31): Dose-Dependent Effect; IC50 [5]: 97 µM; Activity (WSU-HN30): Dose-Dependent Effect; Activity (BNC3): Dose-Dependent Effect; IC50 at 24 h [7]: > 1000 µM; IC50 [8]: 207 µM
,,,O=NN(CCCl)C(=O)NCCCl [CARMUSTINE],,IC50 [3]: 160 µM; IC50 [4]: 157 µM
,,,C=C(C[C@H](N)C(=O)O)C(=O)NC1CC1,> 1000,IC50 [3]: 187 µM; Activity (BNC6): Dose-Dependent Effect; IC50 [4]: 171 µM; Activity (WSU-HN31): Dose-Dependent Effect; IC50 [5]: 105 µM; Activity (WSU-HN30): Dose-Dependent Effect; Activity (BNC3): Dose-Dependent Effect; IC50 at 24 h [7]: > 1000 µM; IC50 [8]: 196 µM
> 1000,> 1000,< 1000,C=C(C[C@H](NC(=O)OC(C)(C)C)C(=O)OCC)C(=O)NCc1ccc(F)cc1,> 1000,
